According to PubChem BioAssay AID504382 (The Scripps Research Institute Molecular Screening Center, 2011):
“And” between values parts separate entries of the source, which are not always exact repeats. Equal values may be shown once. Hit rate of the full screen: of about 2,500 compounds, about 460 (18%) were called active. A selection follows. Unmarked numbers belong to inactive results.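 Rule for the calls: active = mean activation above a cutoff of low control average plus 3 SD from the earlier screen (cut at about 12% in these data); inactive = the rest.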

Experiment: IANBD-channel fluorescence artefacts in buffer – biochemical, artefact control for cardiac RTF calcium sensitizer project, confirmation (AID 504382)
Settings: IANBD fluorescence interference counterscreen, EC20 Ca2+, at 7.2 µM, hits give high values, scaled: EC20 calcium 0, EC100 calcium 100
Method in brief: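 timing = compound incubation 15 min at 25 °C before fluorescence reading | technique = fluorescence at 480 nm excitation, 540 nm emission | evaluation = interference relative to controls | replication = triplicate wells per compound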
For CN(C)S(=O)(=O)c1ccc2c(c1)/C(=C/c1cc3c([nH]1)CCCC3)C(=O)N2, the fluorescence artifact activation was 3.96%.
Molecule COc1ccc(/C=C/C(=O)c2nc3ccccc3n2CC(=O)c2ccc(OC)cc2)cc1 has a fluorescence artifact activation of -0.1%.
Cn1c(CN2CCCC2)nc2cc(NC(=O)COc3ccc([N+](=O)[O-])cc3)ccc21 gave a fluorescence artifact activation of 0.82%.
Molecule O=C(N/N=C/c1ccc([N+](=O)[O-])cc1)c1cc(-c2ccc3c(c2)OCO3)n[nH]1 has a fluorescence artifact activation of 0.03%.
In the case of COC(=O)C1(C)NC(c2ccc(C)cc2)C2C(=O)N(c3ccc(F)cc3)C(=O)C21 (stereo not given), the fluorescence artifact activation is reported as 3.94%.
CC(=O)c1cccc(Nc2cc(C)nc3ccc(C)cc23)c1 gave a fluorescence artifact activation of 4.88%.
With CN1CCC2(CC1)C1CN(C)CC=C1C(C#N)=C(N)C2(C#N)C#N (stereo not given) the fluorescence artifact activation was -0.05% and 6.98%.
For COc1cccc(CNC(=O)CN(C)S(=O)(=O)c2cnc[nH]2)c1, the fluorescence artifact activation was 41.4% (active).
With Nc1c(S(=O)(=O)c2ccccc2)c2nc3ccccc3nc2n1Cc1ccco1 the fluorescence artifact activation was 22.8% (active).
For CC(CC(=O)N1CCc2ccccc21)n1cccn1 (stereo not given), the fluorescence artifact activation was 0.19%.
COc1ccc(S(=O)(=O)N2CCSC2)cc1C gave a fluorescence artifact activation of 0.17%.
Work on O=C(c1ccccc1)N1C(=O)C(c2ccccc2)Oc2ccccc21 (stereo not given) yielded a fluorescence artifact activation of -0.12%.
CCCN1C(=O)c2ccccc2NC1c1ccc(O)c(OCC)c1 (stereo not given) gave a fluorescence artifact activation of 2.14%.
In the case of COc1cc(OC)c(C2N(c3ccc(Cl)c(Cl)c3)C(=O)C3CCCN32)cc1OC (stereo not given), the fluorescence artifact activation is reported as -0.1%.
With CCN(CC(=O)Nc1ccccc1C(=O)NC1CC1)Cc1cccs1 the fluorescence artifact activation was 25.6% (active).
With CCc1cc(C(=O)Nc2ccc(OC)nc2)sc1C the fluorescence artifact activation was -0.03%.
In the case of Cc1cc(C)c2c(SC(C)C)nc(N)nc2n1, the fluorescence artifact activation is reported as 5.3%.
For CCOC(=O)C1CCCN(C(=O)c2cccc(S(=O)(=O)N3CC(C)OC(C)C3)c2)C1 (stereo not given), the fluorescence artifact activation was 0.05%.
Cc1ccc(/C=C2\Oc3c(ccc(O)c3CN3CCN(C)CC3)C2=O)cc1 gave a fluorescence artifact activation of 0.13%.
COc1cccc(/C(O)=C/c2nc3ccc(C(=O)NCCc4cccc(C)c4)cc3[nH]c2=O)c1 showed a fluorescence artifact activation of 0.04%.
With O=C(CN1C(=O)c2ccccc2C1=O)N1CCN=C1c1ccccc1 the fluorescence artifact activation was 19.8% (active).
Molecule COc1ccc(-n2nc3c(N4CCC(C(=O)N5CCC(C)CC5)CC4)nnc(C)c3c2C)cc1 has a fluorescence artifact activation of 0.01%.
Molecule CCN=C(NC#N)SCc1c(F)cccc1Cl has a fluorescence artifact activation of 0.17%.
With Cc1cc(C)n(-c2nc3ccccc3nc2Nc2ccc3[nH]c(=O)[nH]c3c2)n1 the fluorescence artifact activation was 4.66%.
Cc1cc[n+](-c2[nH]c(=O)sc2/C=N/N=C(\[O-])c2ccccc2)cc1C gave a fluorescence artifact activation of 3.62%.
For CCC(=O)Nc1ccc(NC(=S)NC(=O)c2oc3ccccc3c2C)cc1, the fluorescence artifact activation was 0.25%.
With CCN(CC)c1ccc2cc(-c3nc4ccccc4n3C)c(=O)oc2c1 the fluorescence artifact activation was 0.12%.
Molecule COc1ccc(-c2nnc(SCC(=O)c3ccc[nH]3)n2-c2ccccc2)cc1 has a fluorescence artifact activation of 0.12%.
With O=C(c1ccccc1)c1ccncc1 the fluorescence artifact activation was 0.03%.
For Oc1ccc(-c2c(C3=CCCCC3)sc3ccccc23)cc1, the fluorescence artifact activation was 28.2% (active).
For O=C1S/C(=C\c2ccc(N3CCOCC3)o2)C(=O)N1c1ccccc1, the fluorescence artifact activation was 22.4% (active).
For O=S(=O)(O)c1nc2ccccc2n1Cc1ccccc1, the fluorescence artifact activation was 16.5% (active).
CC(=O)n1c(C=Nc2ccc(Cl)cc2)c(O)c2ccccc21 showed a fluorescence artifact activation of 0.42%.
With COC(=O)C1C2CC3c4[nH]c5cc(OC)ccc5c4CCN3CC2CC(OC(=O)CC(C)=O)C1OC (stereo not given) the fluorescence artifact activation was 0.13%.
COc1ccc(N2C(=O)C3C(C2=O)C(C(=O)c2ccc(Cl)cc2)N2CCCC32)cc1 (stereo not given) showed a fluorescence artifact activation of 2.56%.
Work on Cc1cnc(C(=O)Nc2nnc(SCc3c(Cl)cccc3Cl)s2)cn1 yielded a fluorescence artifact activation of 1.18%.
With CCC(c1nnnn1C1CCCCC1)N1CCN(C(=O)c2ccco2)CC1 (stereo not given) the fluorescence artifact activation was 6.69%.
CCOC(=O)c1ccc(N2C(=O)C3C(C2=O)C(C(=O)c2ccc(Cl)cc2)N2CCCC32)cc1 (stereo not given) gave a fluorescence artifact activation of 1.5%.
Cc1cc[n+](-c2[nH]c(=O)sc2/C=N/NC([S-])=Nc2ccccc2)cc1C gave a fluorescence artifact activation of 0.4%.
CCN(CC)c1ccc(NC(=S)Nc2ccc(F)cc2)cc1 showed a fluorescence artifact activation of 0.1%.
O=C(Nc1nc2c(s1)CN(Cc1ccccc1)CC2)c1cccc(S(=O)(=O)N2CCc3ccccc32)c1 gave a fluorescence artifact activation of -0.03%.
CCN(CC)c1ccc(/C=c2\sc3nc4ccccc4n3c2=O)c(O)c1 gave a fluorescence artifact activation of 3.44%.
For CN1CCN(CCNC(=O)Nc2ccc(Cl)cc2)CC1, the fluorescence artifact activation was 3.25%.
CCN(CC)S(=O)(=O)c1ccc2c(c1)nc(CCC(=O)Nc1ccc3c(c1)OCO3)n2C showed a fluorescence artifact activation of 0.09%.
CCN1C(=O)[C@@H]2[C@@H](c3ccc(-c4cccc(Cl)c4)cc3)N3CCC[C@@]3(C(=O)OC)[C@@H]2C1=O showed a fluorescence artifact activation of 0.02%.
Cn1c(/C(C#N)=C/c2ccc(-c3ccc(S(N)(=O)=O)cc3)o2)nc2ccccc21 gave a fluorescence artifact activation of 0.08%.
In the case of CCSc1cc(N2CCCC2)nc(-c2ccc(Cl)cc2)n1, the fluorescence artifact activation is reported as 0.62%.
Molecule CCN(CC)c1ccc(C=Nc2cc(C)ccc2C)c(O)c1 has a fluorescence artifact activation of 1.34%.
Work on Cc1ccc(-c2nn(-c3ccccc3)cc2/C=C2\SC(=S)N(CCCCCC(=O)O)C2=O)o1 yielded a fluorescence artifact activation of 3.75%.
Work on CC(=O)c1ccc2noc(-c3ccc(C)cc3)c2c1 yielded a fluorescence artifact activation of 0.23%.
In the case of COc1ccc(/C=C2\Oc3cc(OCC(=O)N4CCC(C(=O)O)CC4)ccc3C2=O)c(OC)c1, the fluorescence artifact activation is reported as 84% (active).
In the case of CC1CC1c1ccc(/C=C(\C#N)C(=O)Nc2ccc(Cl)cc2Cl)o1 (stereo not given), the fluorescence artifact activation is reported as 5.23%.
In the case of O=C(NN1C(=O)/C(=C/c2ccc(O)cc2)SC1=S)c1cccc(O)c1, the fluorescence artifact activation is reported as 0.01%.
COc1ccc(/C(O)=C2\C(=O)C(=O)N(Cc3ccco3)C2c2cc(OC)ccc2OC)cc1 (stereo not given) showed a fluorescence artifact activation of 0.4%.
In the case of CCCCCC(C)NC(=S)NC(=O)c1cc(S(=O)(=O)N2CCOCC2)ccc1C (stereo not given), the fluorescence artifact activation is reported as 0.05%.
With CN(C)c1ccc(/C=C2\SC(N3CCCCC3)=NC2=O)cc1 the fluorescence artifact activation was 193% (active).
O=C(Nc1cnn(Cc2c(Cl)cccc2Cl)c1)C(c1ccccc1)c1ccccc1 showed a fluorescence artifact activation of -0.07%.
CN(C)c1ccc(/C=C(/C#N)C(=O)Nc2nc3c(s2)CCN(Cc2ccccc2)C3)cc1 showed a fluorescence artifact activation of 0.06%.
For COc1ncnc2c1NC1=C(S2)C(=NCCC(=O)O)CC(C)(C)C1, the fluorescence artifact activation was 19.4% (active).
For O=C(CNCc1cccs1)Nc1ccc(S(=O)(=O)N2CCCCC2)cc1, the fluorescence artifact activation was 15.8% (active).
